Source: article PMC5929363 (Radiology, 2017)

Assays:
[1] = test system: CCl4 mouse model of liver fibrosis; test: Molecular MR imaging of liver fibrosis, CCl4 mouse model, 7.0 T; type: in vivo
Method in brief: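 C57BL6 mice received i.p. CCl4 0.4 μL/g (1:5 in olive oil) twice weekly for 10 weeks; controls received olive oil. Mice were imaged at baseline and 1 week after the last dose at 7.0 T under 1–2% isoflurane, using ungated T1-weighted RARE (TE 4.5 ms, factor 8, TR 600 ms) before and up to 30 min after i.v. 10 μmol/kg. Liver–muscle ΔCNR was analysed as AUC and at the time of maximal difference between fitted exponential curves. Analysis was blinded.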

[2] = In vivo plasma stability/metabolites by HPLC-ICP-MS; set-up: species or system rat; settings: HPLC-ICP-MS of blood plasma
Method in brief: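 Rat plasma sampled over 2 h after i.v. probe injection. HPLC/ICP-MS separated intact probe from any metabolites. Intact probe expressed as percentage of circulating gadolinium at each time point.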

[3] = Gd blood plasma clearance in rats; type: in vivo; settings: rat, after 10 μmol/kg i.v., exponential decay fit, n=4/time point
Method in brief: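 After i.v. probe injection, rat blood plasma sampled over 2 h (n = 4 per time point). Gadolinium quantified by HPLC/ICP-MS. Plasma concentration–time data fitted to exponential decay to give clearance half-life.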

[4] = test system: BDL rat model of liver fibrosis; test: Molecular MR imaging of liver fibrosis, BDL rat model, 1.5 T; type: in vivo; settings: for ΔCNR at 15 minutes post CM-101 / Area under the ΔCNR curve (AUC), liver vs muscle: 1.5 T
Method in brief: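 Male CD rats underwent common bile duct ligation or sham surgery and were imaged at day 19. Imaging at 1.5 T under 1–2% isoflurane used respiratory-gated 3D inversion-recovery FLASH (TI 250 ms, TE 2.44 ms, effective TR ~1000 ms), before and up to 30 min after i.v. 10 μmol/kg. ΔCNR was liver-minus-muscle SNR, giving AUC and ΔCNR at the maximal diseased–control difference time. R1 maps (TI 50–1000 ms) were acquired pre and 30 min post and fitted voxelwise. Analysis was blinded.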

Gd elimination route = type: in vivo; settings: rat, 24-hour collection period, % of the Gd recovered
[5] = Gd biodistribution in ex vivo rat tissue by ICP-MS
Method in brief: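 Rats dosed i.v. with 10 μmol/kg probe. Tissues harvested ex vivo 1 and 14 days post-injection. Gadolinium measured by ICP-MS and expressed as % injected dose per gram of tissue.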

[6] = baseline mice, n=11, 10 μmol/kg i.v.
[7] = sham rats, n=11, 10 μmol/kg i.v.

With `CC(C)C[C@H](NC(=O)[C@@H]1CSSC[C@H](NC(=O)[C@H](Cc2c[nH]cn2)NC(=O)[C@H](Cc2c[nH]c3ccccc23)NC(=O)[C@H](CCCCNC(=O)CCC(C(=O)O)N2CCN(CC(=O)O)CCN(CC(=O)O)CCN(CC(=O)O)CC2)NC(=O)CNC(=O)CCC(C(=O)O)N2CCN(CC(=O)O)CCN(CC(=O)O)CCN(CC(=O)O)CC2)C(=O)N[C@@H]([C@@H](C)O)C(=O)N[C@@H]([C@@H](C)O)C(=O)N[C@@H](CCCCNC(=O)CCC(C(=O)O)N2CCN(CC(=O)O)CCN(CC(=O)O)CCN(CC(=O)O)CC2)C(=O)N[C@@H](Cc2ccccc2)C(=O)N2CCC[C@H]2C(=O)N[C@@H](Cc2c[nH]cn2)C(=O)N[C@@H](Cc2c[nH]cn2)C(=O)N[C@@H](Cc2ccc(O)cc2)C(=O)N1)C(=O)N[C@@H](Cc1ccc(O)cc1)C(=O)N[C@@H](Cc1ccc(-c2ccccc2)cc1)C(N)=O` (stereo partly drawn) [CM-101] the “Area under the ΔCNR curve (AUC), liver vs muscle” value ([1]; CCl4 treated mice (10 weeks), n=8, 10 μmol/kg i.v.) was 601±150, the “ΔCNR at 10 minutes post CM-101” value ([1]; CCl4 treated mice, n=8, 10 μmol/kg i.v.) was 18.3±6.5 and the “Area under the ΔCNR curve (AUC), liver vs muscle” value [1, 6] was 163±54. The “ΔCNR at 10 minutes post CM-101” value [1, 6] was 5.2±1.0, the “Intact CM-101 as % of circulating Gd in plasma” value (“Intact CM-101 as %” below) ([2]; 60 – 120 minutes post injection) was “about 50%” and the “Intact CM-101 as %” value ([2]; 3 minutes post injection) was 97%. The “Intact CM-101 as %” value ([2]; 15 minutes post injection) was 77%, the “Gd blood plasma clearance half-life t1/2” value [3] was 6.8 ± 2.4 min and the “ΔCNR at 15 minutes post CM-101” value ([4]; BDL rats, n=8, 10 μmol/kg i.v.) was 13.6±3.2. The “Change in liver R1 relaxation rate (ΔR1) 30 minutes post CM-101 injection” value ([4]; BDL rats, n=8, 1.5 T) was 0.50 ± 0.23 s⁻¹, the “Area under the ΔCNR curve (AUC), liver vs muscle” value ([4]; BDL rats, n=8, 19 days post procedure, 10 μmol/kg i.v.) was 73.1±17.1 and the “Area under the ΔCNR curve (AUC), liver vs muscle” value [4, 7] was 23.2±15.2. The “ΔCNR at 15 minutes post CM-101” value [4, 7] was 5.7±4.2, the “Change in liver R1 relaxation rate (ΔR1) 30 minutes post CM-101 injection” value ([4]; sham rats, n=11, 1.5 T) was 0.15 ± 0.14 s⁻¹ and the “Gd recovered found in the feces” value (Gd elimination route) was 0.8%. The “Gd recovered found in the urine” value (Gd elimination route) was 99.2%, the “Fold drop of tissue Gd levels from 24-hours to 14 days” value ([5]; rat tissues) was “about 10 fold” and the “Tissue Gd levels at 24-hours (upper bound over all tissues)” value ([5]; rat, all tissues, 24 hours after CM-101 injection) was < 3.9±0.6 %ID/g. For the same compound, the “Gd (% ID/g) @ 24-hours, Bone” value ([5]; rat, bone, 24 hours after 10 μmol/kg i.v., ICP-MS, n=7) was 0.07±0.02 % ID/g, the “Gd (% ID/g) @ 14-days, Bone” value ([5]; rat, bone, 14 days after 10 μmol/kg i.v., ICP-MS, n=8) was 0.01 % ID/g and the “Gd (% ID/g) @ 14-days, Kidney” value ([5]; rat, kidney, 14 days after 10 μmol/kg i.v., ICP-MS, n=8) was 0.33±0.12 % ID/g.
